Legend:
[1] = tested on: Albino Swiss mice; assay: Forced swim test; format: in vivo; conditions: 30 min before the test; for antidepressant effect in the forced swim test (in words): mice, ip
In short: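 Male Albino Swiss mice (24-28 g), kept at 20 ± 1°C with free food and water and used once. Test compound was injected 30 min before the session. Each mouse swam 6 min in a glass cylinder (25 cm high, 10 cm diameter) holding 6 cm of water at 23-25°C. An observer timed immobility (floating, small head-keeping movements) over the last 4 min, after 2 min habituation. Mean ± SEM; Dunnett's test vs vehicle.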

[2] = tested on: Albino Swiss mice; assay: Locomotor activity test; format: in vivo; conditions: 8 20 mg/kg, 10 5 mg/kg, 12 10 mg/kg; ip 30 min before the test; first 6 minutes; vehicle 554 ± 46

SMILES	antidepressant effect in the forced swim test (in words) [1]	Locomotor activity 6 minutes (number of light beam crossings ± S.E.M.) [2]	reduction in mice immobility time ([1]; 5 mg/kg ip) [%]	reduction in mice immobility time ([1]; 10 mg/kg ip) [%]	reduction in mice immobility time ([1]; 20 mg/kg ip) [%]
CCCCCCCCCN1CCN(c2ccc3cc([N+](=O)[O-])ccc3n2)CC1 [Compound 9, 2-(4-Nonyl-piperazin-1-yl)-6-nitroquinoline]	ineffective				
CCCCCCCCCCCN1CCN(c2ccc3cc([N+](=O)[O-])ccc3n2)CC1 [Compound 11, 2-(4-Undecyl-piperazin-1-yl)-6-nitroquinoline]	ineffective				
CCCCCCCCCCN1CCN(c2ccc3cc([N+](=O)[O-])ccc3n2)CC1 [Compound 10, 2-(4-Decylo-piperazin-1-yl)-6-nitroquinoline]	moderate antidepressant activity	239 ± 41	12		
CCCCCCCCCCCCN1CCN(c2ccc3cc([N+](=O)[O-])ccc3n2)CC1 [Compound 12, 2-(4-Dodecyl-piperazin-1-yl)-6-nitroquinoline]	moderate antidepressant activity	628 ± 55	10	8	
CCCCCCCCN1CCN(c2ccc3cc([N+](=O)[O-])ccc3n2)CC1 [Compound 8, 2-(4-Octyl-piperazin-1-yl)-6-nitroquinoline]	moderate antidepressant activity	453 ± 41			15
